Laboratory results as given in ChEMBL document CHEMBL1629488, “Synthesis and biological evaluation of 2-(3',4',5'-trimethoxybenzoyl)-3-aryl/arylaminobenzo[b]thiophene derivatives as a novel class of antiproliferative agents” (Eur J Med Chem, 2010).
Activity calls are given as the source filed them. The calls are words filed in the database; no cut-off is given here.

Key:
HeLa [1] = experiment: Induction of apoptosis in human HeLa cells assessed as caspase-3-mediated cleavage of PARP after 24 hrs by Western blot analysis; format: functional, cell-based
Summary of the method: (§1)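 Treated cells washed twice in ice-cold PBS, lysed 30 min on ice, lysate cleared at 15000×g, 4 °C, 10 min; protein by BCA. 20 μg per lane on SDS-PAGE (7.5–15%), PVDF transfer, overnight block at 4 °C; primary antibodies 2 h at room temperature, peroxidase secondaries 60 min, ECL detection; β-actin loading control.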

HeLa [2] = experiment: Upregulation of p53 protein expression in human HeLa cells at up to 2.5 uM after 24 to 48 hrs by Western blot analysis; format: functional, cell-based; summary of the method: as §1
Jurkat [3] = experiment: Cell cycle arrest in human Jurkat cells assessed as accumulation at S phase at 1.25 uM after 24 hrs using propidium iodide staining by flow cytometry relative to control; format: functional
Summary of the method: (§2)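 Exponentially growing cells (5 × 10^5) exposed to graded compound levels, 0.312 to 5 μM, for 24 or 48 h; collected, fixed in ice-cold 70% ethanol, treated with lysis buffer containing RNase A and 0.1% Triton X-100, stained with propidium iodide; DNA content read by flow cytometry. Mean ± SEM of two independent experiments.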

HeLa [4] = experiment: Induction of apoptosis in human HeLa cells assessed as early apoptotic cells at 2.5 uM after 24 hrs using FITC-conjugated annexin V and propidium iodide staining by flow cytometry assay (RVb = 1.5 %); format: functional
HeLa [5] = experiment: Induction of apoptosis in human HeLa cells assessed as caspase-3-mediated cleavage of PARP after 24 to 48 hrs; format: functional, cell-based; summary of the method: as §1
HeLa [6] = experiment: Induction of apoptosis in human HeLa cells assessed as early apoptotic cells at 0.62 uM after 24 hrs using FITC-conjugated annexin V and propidium iodide staining by flow cytometry assay (RVb = 1.5 %); format: functional
HeLa [7] = experiment: Cell cycle arrest in human HeLa cells assessed as accumulation at G2/M phase at 1.25 uM after 24 hrs using propidium iodide staining by flow cytometry relative to control; format: functional; summary of the method: as §2
HeLa [8] = experiment: Induction of apoptosis in human HeLa cells assessed as loss of mitochondrial membrane potential after 24 to 48 hrs using Rho123 staining by flow cytometry; format: functional, cell-based
Summary of the method: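 After 24 or 48 h exposure, HeLa cells were pelleted, resuspended in HBSS with 0.1 μM rhodamine 123, held 20 min at 37 °C, spun and resuspended in HBSS; fluorescence read by flow cytometry. Mean ± S.E.M. of 3 independent experiments.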

[9] = Inhibition of tubulin polymerization after 20 mins by turbidimetry
Jurkat [10] = experiment: Cell cycle arrest in human Jurkat cells assessed as hypodiploid peak at sub-G1 phase at 0.312 to 5 uM uM after 48 hrs using propidium iodide staining by flow cytometry; format: functional, cell-based; summary of the method: as §2
HeLa [11] = experiment: Induction of apoptosis in human HeLa cells assessed as late apoptotic cells at 0.62 uM after 24 hrs using FITC-conjugated annexin V and propidium iodide staining by flow cytometry assay (RVb = 1.9 %); format: functional
HeLa [12] = experiment: Induction of apoptosis in human HeLa cells assessed as viable cells at 2.5 uM after 24 hrs using FITC-conjugated annexin V and propidium iodide staining by flow cytometry assay (RVb = 94.7 %); format: functional; conditions: read-out: Activity
HeLa [13] = experiment: Upregulation of cdc25c protein expression in human HeLa cells at 0.6 to 2.5 uM after 24 to 48 hrs by Western blot analysis; format: functional, cell-based; summary of the method: as §1

- IC50 [9]: 7.2 µM
SMILES: CCOc1ccc(Nc2c(C(=O)c3cc(OC)c(OC)c(OC)c3)sc3ccccc23)cc1
- Activity (HeLa [1]): Active
- Activity (HeLa [2]): inactive
- Activity (Jurkat [3]): 18%
- Activity (HeLa [4]): 6.4%
- Activity (HeLa [5]): Dose-dependent effect
- Activity (HeLa [6]): 5.2%
- Activity (HeLa [7]): 85%
- Activity (HeLa [8]): Dose-dependent effect
- Activity (Jurkat [10]): Active
- Activity (HeLa [11]): 14.4%
- viability at 2.5 µM (HeLa [12]): 49.4%
- Activity (HeLa [13]): Active
